The list is not random: actives were taken first. Their share in the collection is about 1.9%.
Tn6 DDE FP = inhibitors of Tn6 peptide binding to fibrin DD(E), primary screen, biochemical, fluorescence polarization, human fibrin, Tn6 probe; hit rate 0.21% among 370,000; inhibition, % at 8.3 µM; Fibrin DD(E) TRITC-Tn6 fluorescence polarization displacement;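 active = inhibition above a per-campaign cutoff: mean of compounds within control limits plus 3 SD, cut at about 15% in these data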;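 also: 0% = median of all compound wells on the plate and 100% = blocking peptide control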
DDE Tn7 FP inh = inhibitors of Tn7 peptide binding to fibrin DD(E), primary screen, biochemical, fluorescence polarization, human fibrin, Tn7 probe; AID 720508, 2013; Fibrinogen beta chain (Homo sapiens), P02675; inhibition, % at 8.3 µM; hit rate 0.13% among 370,000; FP displacement of FITC-Tn7 peptide from fibrin DD(E); 0% = median of compound wells per plate;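 active = inhibition above the mean of compounds falling within the control limits plus 3 SD of them, cut at about 14% in these data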;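 also: 0% = plate median of compound wells and 100% = 10 µM Aha-Tn7 peptide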
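Assay system: human fibrin DD(E) protein / Input: 2 µM fibrin DD(E) / Benchmarks: high control of 10 µM Aha-Tn7 peptide / Measured by: fluorescence polarization of the labelled Tn7 tracer / Medium: Tris buffer with calcium and detergent, pH 7.8 / Timing: 10 min compound pre-incubation, 3 h probe incubation at room temperature / Repeats: one replicate per compound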
UHRF1 binding = UHRF1 methylated DNA binding inhibitors, primary screen, counter-screen for MBD2 inhibitor project, biochemical, TR-FRET, human UHRF1, single concentration | E3 ubiquitin-protein ligase UHRF1 (Homo sapiens), Q96T88 | UHRF1 binding to methylated oligo | inhibition, % at 4.4 µM | hit rate 0.75% among 370,000 | AID 687016, 2013; in the data active = inhibition above about 21%;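 also: UHRF1 SRA domain binding a hemimethylated CpG hairpin DNA probe; 0% = median of test compound wells and 100% = reference inhibitor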
TDP2 absorb = human TDP2 enzyme inhibitors, primary screen, biochemical, epi absorbance, recombinant enzyme; hit rate 0.34% among 370,000; T5PNP hydrolysis, p-nitrophenol absorbance 415 nm; inhibition, % at 12.8 µM; Tyrosyl-DNA phosphodiesterase 2 (Homo sapiens), O95551;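 active = inhibition above the mean of all tested compounds plus 3 SD, set per campaign, cut at about 25% in these data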;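 also: 0% = DMSO with enzyme and 100% = buffer with substrate but no TDP2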
Target sequence (O95551 whole entry, looked up): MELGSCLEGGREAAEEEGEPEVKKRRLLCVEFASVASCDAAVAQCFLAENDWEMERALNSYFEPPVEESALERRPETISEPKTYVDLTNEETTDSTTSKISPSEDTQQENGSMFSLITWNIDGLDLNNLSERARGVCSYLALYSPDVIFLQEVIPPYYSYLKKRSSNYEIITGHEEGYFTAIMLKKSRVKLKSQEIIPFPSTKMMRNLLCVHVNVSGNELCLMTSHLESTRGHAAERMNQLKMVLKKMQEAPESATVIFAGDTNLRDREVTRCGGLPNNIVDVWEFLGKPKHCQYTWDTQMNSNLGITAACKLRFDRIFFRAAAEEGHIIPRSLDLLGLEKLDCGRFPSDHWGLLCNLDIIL
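Material: recombinant human TDP2; quantity: TDP2 enzyme at 120 nM final; medium: Tris-HCl pH 7.5 with MgCl2; compound: single concentration, 12.8 µM nominal, with 1% DMSO; incubation: 2 h enzyme incubation at 37 °C; signal: epi absorbance; measure: percent inhibition; benchmarks: high control without enzyme, low control DMSO plus TDP2; repeats: singlicate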
LEDGF integ inh = blockers of LEDGF/p75-dependent integrase strand transfer – biochemical, TR-FRET, high throughput, primary screen | HIV-1 integrase (with human LEDGF/p75) | TR-FRET IN-LEDGF/p75 DNA integration, Eu/Cy5 | inhibition, % at 3.7 µM | hit rate 0.64% among 370,000 | AID 743269, 2014;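 active = inhibition above the screen-wide mean plus 3 SD, cut at about 13% in these data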;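 also: signal is the Cy5 over europium emission ratio at 671 and 618 nm; 0% = plate median of compound wells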
MBD2 DNA inh = inhibitors of MBD2 binding to methylated DNA, primary screen, biochemical, TR-FRET, DNA-binding domain, human. Methyl-CpG-binding domain protein 2 (Homo sapiens), Q9UBB5. inhibition, % at 4.4 µM. hit rate 0.31% among 370,000. MBD2 binding to methylated oligonucleotide; in the data active = inhibition above about 13%
Target sequence (Q9UBB5 whole entry, looked up, the tested form may be a part): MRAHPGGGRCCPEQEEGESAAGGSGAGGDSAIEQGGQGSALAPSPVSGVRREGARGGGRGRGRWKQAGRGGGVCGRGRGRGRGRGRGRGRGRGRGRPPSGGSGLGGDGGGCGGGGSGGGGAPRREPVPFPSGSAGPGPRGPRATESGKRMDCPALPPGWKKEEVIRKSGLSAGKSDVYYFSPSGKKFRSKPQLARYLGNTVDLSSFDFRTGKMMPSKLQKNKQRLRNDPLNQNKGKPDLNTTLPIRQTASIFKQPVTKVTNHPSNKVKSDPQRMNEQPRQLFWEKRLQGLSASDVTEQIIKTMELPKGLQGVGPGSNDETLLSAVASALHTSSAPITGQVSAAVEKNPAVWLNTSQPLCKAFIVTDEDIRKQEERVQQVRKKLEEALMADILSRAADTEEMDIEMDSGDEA
IN multimer act = HIV-1 IN multimer formation enhancers, counter-screen for LEDGF/p75 integration inhibitor project, biochemical, TR-FRET; shares compounds with LEDGF integ inh; TR-FRET HIV-1 integrase multimerization; activation, % at 7.7 µM; hit rate 17% among 2,000; AID 1053131, 2014; in the data active = activation above about 8.9%
TRFRET interf = TR-FRET optical interference artefacts, confirmation, artefact control for LEDGF/p75-dependent integration inhibitor project, biochemical, HIV-1 IN multimerization | shares compounds with LEDGF integ inh | TR-FRET optical interference counterscreen | inhibition, % at 7.7 µM | 2,000 tested, under 10 active;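 active = inhibition above the mean over all tested compounds plus 3 SD, which no compound reached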;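 also: 0% = integrase with antibodies and DMSO and 100% = antibodies without integrase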
IN-LEDGF confirm = inhibitors of HIV-1 IN-LEDGF/p75 DNA integration, confirmation, biochemical, TR-FRET. AID 1053136, 2014. inhibition, % at 3.7 µM. shares compounds with LEDGF integ inh. TR-FRET LEDGF/p75-dependent HIV-1 integration. hit rate 36% among 2,000; in the data active = inhibition above about 14%
* = called active by the depositor.

Results for COc1ccc(B(O)O)c(CN2CCN(C(=O)OC(C)(C)C)CC2)c1 ?
Tn6 DDE FP: -5.2; DDE Tn7 FP inh: 0.3; UHRF1 binding: 4.9; TDP2 absorb: 6.8; LEDGF integ inh: 7.2; MBD2 DNA inh: -1.2

What do the screens show for `C=CC[C@]1(c2ccccc2)C(=O)N2C[C@H]3CON(C)[C@H]3C[C@H]2c2ccccc21`?
Tn6 DDE FP: -7.0; DDE Tn7 FP inh: -0.2; UHRF1 binding: 1.1; TDP2 absorb: 8.0; LEDGF integ inh: 6.8; MBD2 DNA inh: 0.3

Results for CC(=O)c1ccc(NC(=S)NC(=O)Cc2ccc(Cl)cc2)cc1 ?
Tn6 DDE FP: 10.2; DDE Tn7 FP inh: -4.7; UHRF1 binding: 3.8; TDP2 absorb: 4.5; LEDGF integ inh: 14.9*; MBD2 DNA inh: 0.0; IN multimer act: 8.0; TRFRET interf: -28.4; IN-LEDGF confirm: -3.4

Results for O=C(N/N=C/C=C/c1ccco1)c1cnccn1 ?
Tn6 DDE FP: 3.6; DDE Tn7 FP inh: 0.2; UHRF1 binding: 8.3; TDP2 absorb: -11.4; LEDGF integ inh: 26.3*; MBD2 DNA inh: 5.2; IN multimer act: 2.7; TRFRET interf: -13.5; IN-LEDGF confirm: 20.4*

What do the screens show for `O=C(O)c1cc(-c2ccc(/C=C3\NC(=O)N(c4ccc(Cl)cc4)C3=O)o2)ccc1Cl`?
Tn6 DDE FP: 0.8; DDE Tn7 FP inh: -1.7; UHRF1 binding: 62.4*; TDP2 absorb: 3.4; LEDGF integ inh: 15.0*; MBD2 DNA inh: 7.7; IN multimer act: 1.5; TRFRET interf: -7.4; IN-LEDGF confirm: 26.7*

How did CC(=O)Nc1ccc(S(=O)(=O)NCCC(=O)OC(C)C(=O)NC2(C#N)CCCCC2)cc1 (centres undefined) do in these assays?
Tn6 DDE FP: -2.8; DDE Tn7 FP inh: 5.3; UHRF1 binding: -0.2; TDP2 absorb: -5.4; LEDGF integ inh: 67.4*; MBD2 DNA inh: 1.0; IN multimer act: -0.6; TRFRET interf: 2.8; IN-LEDGF confirm: -7.7

Results for COc1ccc(-c2csc(C(C)(O)c3cccc(OC)c3)n2)cc1 (centres undefined) ?
Tn6 DDE FP: -6.5; DDE Tn7 FP inh: 3.2; UHRF1 binding: -2.7; TDP2 absorb: -7.5; LEDGF integ inh: 21.7*; MBD2 DNA inh: 1.9; IN multimer act: 0.0; TRFRET interf: -0.2; IN-LEDGF confirm: -4.7

What do the screens show for `O=C(Nc1nccs1)Oc1ccccc1`?
Tn6 DDE FP: 0.6; DDE Tn7 FP inh: -0.8; UHRF1 binding: 0.9; TDP2 absorb: 3.3; LEDGF integ inh: 16.4*; MBD2 DNA inh: 2.9; IN multimer act: 1.1; TRFRET interf: -3.9; IN-LEDGF confirm: -9.8

Results for CC1(C)CC(N=C2C([N+](=O)[O-])=CC=C3C2=NC2(CCCCC2)N3O)CC(C)(C)N1 ?
Tn6 DDE FP: 8.9; DDE Tn7 FP inh: -2.4; UHRF1 binding: -15.6; TDP2 absorb: 12.1; LEDGF integ inh: 26.1*; MBD2 DNA inh: -17.1; IN multimer act: 5.7; TRFRET interf: -28.9; IN-LEDGF confirm: 3.3

What do the screens show for `Cc1[nH]c(=O)[nH]c(=O)c1S(=O)(=O)Nc1ccc(S(N)(=O)=O)cc1`?
Tn6 DDE FP: 1.7; DDE Tn7 FP inh: 0.1; UHRF1 binding: 4.8; TDP2 absorb: 1.3; LEDGF integ inh: 2.4; MBD2 DNA inh: -3.6

Results for NC(=O)c1sc2nc(-c3ccco3)ccc2c1N ?
Tn6 DDE FP: -7.2; DDE Tn7 FP inh: -5.5; UHRF1 binding: 27.9*; TDP2 absorb: 6.7; LEDGF integ inh: 40.7*; MBD2 DNA inh: 11.9; IN multimer act: 12.6*; TRFRET interf: -63.5; IN-LEDGF confirm: 8.3

How did COC(=O)[C@]12C[C@H](CC(=O)NCc3ccc(C)o3)C(=O)N(Cc3ccccc3)C1=C[C@H](COCc1ccccc1)O[C@@H]2C do in these assays?
Tn6 DDE FP: -3.9; DDE Tn7 FP inh: -1.4; UHRF1 binding: 0.3; TDP2 absorb: -1.4; LEDGF integ inh: -3.7; MBD2 DNA inh: -2.1

How did COC(=O)c1ccc(NC(=S)Nc2ccc(O)cc2)cc1 do in these assays?
Tn6 DDE FP: 1.1; DDE Tn7 FP inh: -1.8; UHRF1 binding: -5.2; TDP2 absorb: -4.9; LEDGF integ inh: 5.1; MBD2 DNA inh: 1.6

What do the screens show for `Cc1cc(-c2csc(NC(=O)C3=COCCO3)n2)c(C)n1C`?
Tn6 DDE FP: -3.4; DDE Tn7 FP inh: 3.1; UHRF1 binding: -0.3; TDP2 absorb: 18.3; LEDGF integ inh: 43.0*; MBD2 DNA inh: -4.0; IN multimer act: 7.3; TRFRET interf: -36.8; IN-LEDGF confirm: 46.6*

How did Cc1ccccc1CN1CCCCC(NC(=O)c2ccccc2C(F)(F)F)C1=O (centres undefined) do in these assays?
Tn6 DDE FP: 10.5; DDE Tn7 FP inh: 6.5; UHRF1 binding: -0.3; TDP2 absorb: -2.7; LEDGF integ inh: -1.1; MBD2 DNA inh: -0.6

How did CCCCCC/C(C)=C1/SC(=S)NC1=O do in these assays?
Tn6 DDE FP: -5.2; DDE Tn7 FP inh: -7.0; UHRF1 binding: 17.3; TDP2 absorb: 12.6; LEDGF integ inh: -0.5; MBD2 DNA inh: 2.8

Results for Clc1ccc2oc(-c3ccccc3)nc2c1 ?
Tn6 DDE FP: -1.9; DDE Tn7 FP inh: -5.0; UHRF1 binding: 8.8; TDP2 absorb: 12.5; LEDGF integ inh: 19.4*; MBD2 DNA inh: 2.0; IN multimer act: 5.8; TRFRET interf: -20.2; IN-LEDGF confirm: 4.0

Results for COc1ccc(C2=Nc3ccccc3N(C(=O)c3cnccn3)C2C(=O)NC2CCCC2)cc1 (centres undefined) ?
Tn6 DDE FP: -2.3; DDE Tn7 FP inh: 10.8; UHRF1 binding: -0.6; TDP2 absorb: 11.5; LEDGF integ inh: 1.2; MBD2 DNA inh: 3.3
